The values below come from publication PMC3580291 (Cell Calcium, 2013).

Read-outs that look alike come from different tables or passages of the source.

One test has as its target STIM1/Orai3 currents (Homo sapiens, UniProt Q9BRQ5). In words: whole-cell patch-clamp of STIM1-mediated Orai3 currents in HEK293 cells. Format: cell-based. To be noted: for inhibition of maximally activated STIM1/Orai3 currents: 10 μM, whole cell inward current at −74 mV, HEK293; for recovery of Orai3 currents upon wash-out: after full block by 10 μM, 4–5 min wash-out with 10 mM Ca^2+ solution. The gist of the method: (§1)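 HEK293 cells transfected with CFP-STIM1 plus YFP-Orai construct and recorded 24 h later. Whole-cell patch clamp at 20–24 °C with passive store depletion via a pipette containing (mM) 145 Cs methanesulfonate, 20 EGTA, 3.5 MgCl2, 8 NaCl, 10 HEPES, pH 7.2. Bath contained 10 mM CaCl2, pH 7.4. Ramps from −90 to +90 mV over 1 s, every 5 s, from 0 mV holding. Inward current taken at −74 mV. Leak correction used the initial trace or post-10 μM La3+ trace.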
On the technique in general: Patch clamp records ionic current or voltage across a cell membrane.

Another test deals with STIM1/Orai1 currents (Homo sapiens, UniProt Q96D31). In words: whole-cell patch-clamp of STIM1-mediated Orai1 currents in HEK293 cells. Format: cell-based. To be noted: for kinetics of Orai1 current inhibition, slower than La^3+: relative to La^3+; for inhibition of maximally activated STIM1/Orai1 currents: whole cell inward current at −74 mV, HEK293; for recovery of Orai1 currents upon wash-out: after full block by 10 μM, 4–5 min wash-out with 10 mM Ca^2+ solution. The gist of the method: as §1
STIM1/Orai1 currents, sequence (Q96D31 whole entry): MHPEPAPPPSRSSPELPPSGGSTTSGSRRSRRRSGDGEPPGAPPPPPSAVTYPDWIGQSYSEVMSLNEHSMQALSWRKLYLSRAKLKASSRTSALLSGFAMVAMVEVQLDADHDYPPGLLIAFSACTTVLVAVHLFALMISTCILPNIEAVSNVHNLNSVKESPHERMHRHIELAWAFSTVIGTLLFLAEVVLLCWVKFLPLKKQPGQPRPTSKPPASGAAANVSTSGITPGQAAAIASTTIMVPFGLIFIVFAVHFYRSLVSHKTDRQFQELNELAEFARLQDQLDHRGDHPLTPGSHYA
STIM1/Orai1 currents, sequence (Q13586 23-685 partner): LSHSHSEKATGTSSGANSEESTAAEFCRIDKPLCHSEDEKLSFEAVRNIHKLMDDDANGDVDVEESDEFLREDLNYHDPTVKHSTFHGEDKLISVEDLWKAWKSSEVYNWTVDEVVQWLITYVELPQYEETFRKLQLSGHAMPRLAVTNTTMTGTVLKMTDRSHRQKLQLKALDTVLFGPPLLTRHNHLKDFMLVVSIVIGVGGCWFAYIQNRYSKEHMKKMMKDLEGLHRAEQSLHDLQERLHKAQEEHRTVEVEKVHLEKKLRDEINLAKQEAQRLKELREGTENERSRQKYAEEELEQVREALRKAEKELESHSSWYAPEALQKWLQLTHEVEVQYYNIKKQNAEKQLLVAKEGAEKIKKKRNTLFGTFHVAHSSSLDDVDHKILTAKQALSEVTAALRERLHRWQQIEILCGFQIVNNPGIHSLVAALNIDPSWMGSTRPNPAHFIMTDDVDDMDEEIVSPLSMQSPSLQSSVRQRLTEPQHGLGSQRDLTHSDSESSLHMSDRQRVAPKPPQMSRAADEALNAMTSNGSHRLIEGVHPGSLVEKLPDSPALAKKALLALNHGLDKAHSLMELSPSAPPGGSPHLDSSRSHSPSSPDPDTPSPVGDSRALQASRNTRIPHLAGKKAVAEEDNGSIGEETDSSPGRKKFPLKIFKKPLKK

Test [1] deals with 2-APB stimulated Orai3 currents (Homo sapiens, UniProt Q9BRQ5). In words: whole-cell patch-clamp of 2-APB stimulated Orai3 currents. Format: cell-based.
The test system of a further test is HEK293 cells. It is filed as cell-based.
Test [2] concerns endogenous CRAC channels of RBL-2H3 cells. In words: whole-cell patch-clamp of endogenous CRAC currents in RBL-2H3 cells. To be noted: 10 μM; passive store-depletion; −74 mV. It is filed as cell-based, rat. The gist of the method:
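RBL-2H3 cells grown in RPMI 1640 with 10% FBS, 1% penicillin–streptomycin and 1% L-glutamine at 37 °C, 5% CO2. Endogenous CRAC current activated by passive store depletion (20 mM EGTA pipette) in whole-cell mode. Inward current at −74 mV followed during perfusion of 10 μM test compound, with 10 μM La3+ as reference.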

The target in a further test is rat-TRPV6 channels (Rattus norvegicus, UniProt Q9R186). As to the kind of experiment: whole-cell patch-clamp of TRPV6 expressing HEK293 cells. The note with it: 10 μM, −74 mV. Format: cell-based.
rat-TRPV6 channels, sequence (Q9R186 41-767): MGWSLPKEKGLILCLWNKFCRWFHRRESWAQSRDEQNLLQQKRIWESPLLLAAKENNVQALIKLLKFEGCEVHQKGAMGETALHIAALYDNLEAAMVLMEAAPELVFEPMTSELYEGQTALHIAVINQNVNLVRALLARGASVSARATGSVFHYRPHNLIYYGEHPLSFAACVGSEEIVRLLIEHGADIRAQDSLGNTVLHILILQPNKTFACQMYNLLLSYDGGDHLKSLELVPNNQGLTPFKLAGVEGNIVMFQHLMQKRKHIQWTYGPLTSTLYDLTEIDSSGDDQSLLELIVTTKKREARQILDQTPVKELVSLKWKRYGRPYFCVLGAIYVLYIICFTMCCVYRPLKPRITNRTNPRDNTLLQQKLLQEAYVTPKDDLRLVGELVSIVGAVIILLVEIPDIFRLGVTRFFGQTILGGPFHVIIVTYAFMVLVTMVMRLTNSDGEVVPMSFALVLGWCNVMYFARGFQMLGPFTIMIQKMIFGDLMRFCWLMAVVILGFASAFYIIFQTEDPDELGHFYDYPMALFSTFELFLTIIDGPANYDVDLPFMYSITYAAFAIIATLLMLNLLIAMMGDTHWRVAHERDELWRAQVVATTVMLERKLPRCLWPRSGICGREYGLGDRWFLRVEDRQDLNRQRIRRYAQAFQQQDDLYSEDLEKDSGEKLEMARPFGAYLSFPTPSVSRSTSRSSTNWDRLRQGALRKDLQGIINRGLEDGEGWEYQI
The next test deals with CaV1.2 (L-type) (Homo sapiens, UniProt Q13936). As to the kind of experiment: selectivity profile, over-expressed ion channel. Format: cell-based. The note with it: Activity (IC50), antagonistic action; Human CaV1.2 (L-type).
In another test the target is L-type Ca^2+ channels (Homo sapiens, UniProt Q13936). As to the kind of experiment: whole-cell patch-clamp of L-type Ca2+ channel expressing HEK293 cells. Format: cell-based. The note with it: 10 μM.
The target of test [3] is STIM1-CFP/Orai1-YFP interaction (Homo sapiens, UniProt Q13586+Q96D31). As to the kind of experiment: confocal FRET microscopy of STIM1/Orai1 coupling. It is filed as cell-based. To be noted: 10 μM after store-depletion by thapsigargin; HEK cells. The gist of the method:
(§2)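 HEK293 cells transfected with CFP/YFP-tagged STIM1 and/or Orai1 and imaged 24 h later by confocal FRET microscopy with 457/488/514 nm laser lines. CFP, FRET and YFP images used about 900–1500 ms illumination. Crosstalk and cross-excitation factors were set per construct daily. Pixelwise corrected FRET (NFRET) was computed after background subtraction, limited to CFP:YFP molar ratio 1:10–10:1. Data given as mean ± S.E.M.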

Test [4] concerns the target CFP-STIM1/YFP-STIM1 oligomerization (Homo sapiens, UniProt Q13586). As to the kind of experiment: confocal FRET microscopy of STIM1 oligomerization. The note with it: 10 μM applied 5 min before store-depletion with 2 μM thapsigargin. Format: cell-based. The method in brief:
as §2

The test system of the next test is human lung mast cells. To be noted: 3 μM; cited from earlier work.
The target of test [5] is STIM1/Orai1 D110/112/114A (Homo sapiens, UniProt Q96D31, D110A/D112A/D114A). It is filed as cell-based. The note with it: 10 μM.
STIM1/Orai1 D110/112/114A, sequence (Q96D31 whole entry D110A/D112A/D114A): as the sequence (Q96D31 whole entry) above, with D110A, D112A, D114A counted along it
STIM1/Orai1 D110/112/114A, sequence (Q13586 23-685 partner): as the sequence (Q13586 23-685 partner) above
For the next test, the target named is STIM1/Orai1 E106D (Homo sapiens, UniProt Q96D31, E106D). As to the kind of experiment: whole-cell patch-clamp of STIM1-activated Orai1 E106D pore mutant currents. It is filed as cell-based. The method in brief:
as §1

In test [6] the test system is CRAC/SOC currents in RBL cells. The note with it: 30 μM; cited from earlier work.
The subject of the next test is Orai3. The note with it: cited from earlier work.
Another test concerns Orai1 currents. To be noted: cited from earlier work.
A further test has as its system Orai2. The note with it: high concentrations (50 μM), compared with Orai1; cited from earlier work.
In a further test the test system is CRAC currents. The note with it: cited from earlier work.
Test [7] relates to interleukin-2 (IL-2) production in lymphocytes. The note with it: cited from earlier work.
A further test concerns RBL mast cells. The note with it: read-out: IC50 on RBL mast cells; cited from earlier work.
In test [8] the test system is STIM1 clustering in smooth muscle cells. The note with it: cited from earlier work.

STIM1/Orai1 E106D, sequence (Q96D31 whole entry E106D): as the sequence (Q96D31 whole entry) above, with E106D counted along it
STIM1/Orai1 E106D, sequence (Q13586 23-685 partner): as the sequence (Q13586 23-685 partner) above
STIM1-CFP/Orai1-YFP interaction, sequence (Q96D31 whole entry): as the sequence (Q96D31 whole entry) above
STIM1-CFP/Orai1-YFP interaction, sequence (Q13586 23-685): as the sequence (Q13586 23-685 partner) above
CFP-STIM1/YFP-STIM1 oligomerization, sequence (Q13586 23-685): as the sequence (Q13586 23-685 partner) above
CFP-STIM1/YFP-STIM1 oligomerization, sequence (Q13586 23-685): as the sequence (Q13586 23-685 partner) above

As to `O=C(Nc1ccn(Cc2ccccc2Oc2ccccc2)n1)c1c(F)cccc1F` [GSK-5503A, 2,6-difluoro-N-(1-(2-phenoxybenzyl)-1H-pyrazol-3-yl)benzamide], on STIM1/Orai3 currents, the “inhibition of maximally activated STIM1/Orai3 currents” value is recorded as “fully inhibited” and the “recovery of Orai3 currents upon wash-out” value is reported as “not readily reversible”. Also, on STIM1/Orai1 currents (10 μM), the “kinetics of Orai1 current inhibition, slower than La^3+” value was determined as 2.5 fold and the “inhibition of maximally activated STIM1/Orai1 currents” value was “complete Orai1 current inhibition”. At STIM1/Orai1 currents, the “recovery of Orai1 currents upon wash-out” value is reported as “not readily reversible”.
The term inhibition denotes the share of the control response that was lost under treatment. For orientation: IC50 means the concentration that inhibits the measured activity by half. As to `O=C(Nc1ccn(Cc2ccc(O)cc2C(F)(F)F)n1)c1c(F)cccc1F` [GSK-7975A, 2,6-difluoro-N-(1-(4-hydroxy-2-(trifluoromethyl)benzyl)-1H-pyrazol-3-yl)benzamide], the “inhibition of maximally 2-APB stimulated Orai3 currents” value in [1] (10 μM, 75 μM 2-APB) is on record as “totally ineffective”. In addition, in [1] (100 μM), the “inhibition of maximally 2-APB activated Orai3 currents” value is on record as “full inhibition”. The inhibition at 50 µM in [1] (read-out: inhibition of maximally 2-APB activated Orai3 currents) worked out at 50%. Besides, the “amount of Ca^2+ released from ER stores” value with HEK293 cells (10 μM pre-incubation, stimulation by carbachol (CCH) or BHQ) is reported as “not markedly altered”. For the same compound, the “inhibition of endogenous store-operated Ca^2+ entry of HEK293 cells” value with HEK293 cells (pre-incubation with 10 μM, Fura-2) is on record as “substantially inhibited”. The “inhibition of RBL CRAC currents” value in test [2] is “fully blocked”. For the same compound, at rat-TRPV6 channels, the “inhibition of TRPV6 currents” value was “completely inhibited”. The IC50 on CaV1.2 (L-type) was ~8 µM. Besides, on STIM1/Orai3 currents, the “Hill coefficient, inhibition of Orai3 currents” value is on record as ~1; the “inhibition of maximally activated STIM1/Orai3 currents” value is listed as “fully inhibited”; the “recovery of Orai3 currents upon wash-out” value was “not readily reversible”. In addition, on STIM1/Orai1 currents, the “Hill coefficient, inhibition of Orai1 currents” value is reported as ~1 and the “recovery of Orai1 currents upon wash-out” value is “not readily reversible”. Moreover, on STIM1/Orai1 currents (3 μM (Suppl. Fig. 1)), the “effect on Ca^2+-induced fast inactivation of STIM1/Orai1” value is “did not significantly increase inactivation”. Also, the “inhibition of CRAC currents upon intracellular application” value against STIM1/Orai1 currents (10 μM intracellular application, data not shown) was “slight inhibition”. Further, the “inhibition of STIM1/Orai1 monovalent currents in divalent free (DVF) solution” value at STIM1/Orai1 currents (10 μM, Na^+ as main charge carrier) is listed as “fully blocked”. In addition, at STIM1/Orai1 currents (10 μM), the “kinetics of Orai1 current inhibition, slower than La^3+” value stood at 2.5 fold and the “inhibition of maximally activated STIM1/Orai1 currents” value was “complete Orai1 current inhibition”. In addition, the “inhibition of L-type Ca^2+ channel currents” value against L-type Ca^2+ channels is on record as “moderate inhibition”. Moreover, in test [3], the “effect on FRET plateau representing STIM1/Orai1 interaction” value is reported as “did not significantly alter”. For the same compound, the “effect on FRET increase (STIM1 oligomerization) upon store-depletion” value in [4] was “unaffected”. In addition, in the test with human lung mast cells, the “Ca^2+ influx in human lung mast cells” value was “significantly reduced” and the “release of inflammatory mediators from human lung mast cells” value is reported as “significantly reduced”. Besides, the “inhibition of STIM1-activated Orai1 D110/112/114A currents” value in [5] is “substantial inhibition almost comparable to that of wild-type Orai1”. For the same compound, the “inhibition of STIM1-activated Orai1 E106D currents” value against STIM1/Orai1 E106D (10 μM) is listed as “no inhibition”. The “inhibition of STIM1-mediated Orai1 E106D currents” value against STIM1/Orai1 E106D (100 μM) is listed as “substantially but not fully restored the inhibitory effect”.
On to `CC/C(=C(/CC)c1ccc(O)cc1)c1ccc(O)cc1` [DES, diethylstilbestrol, reference compound], for which, in test [6], the “block of CRAC/SOC currents in RBL cells” value is recorded as “effective block”. Also, the “time to full blockade of STIM1-activated Orai1 currents” value at STIM1/Orai1 currents (10 μM (Fig. 2B)) is ≤ 50 s. For the same compound, the “inhibition of maximally activated STIM1/Orai1 currents” value at STIM1/Orai1 currents (10 μM) is “full and rapid blockade”.
Regarding `NCCOB(c1ccccc1)c1ccccc1` [2-APB, 2-aminoethoxydiphenylborate], the “effect on Orai3 currents” value in the test on Orai3 (75 μM, independent of STIM1) is reported as “robust current stimulation”. Further, in the test on Orai3, the “effect on over-expressed Orai3” value is recorded as “robustly stimulated”. Also, the “effect on over-expressed Orai1” value in the test on Orai1 currents (high concentrations (50 μM)) is recorded as “robust block”. Also, the figures for the “effect on Orai1 currents” value in the test with Orai1 currents (higher concentrations (>40 μM)) and in the test on Orai1 currents (low concentrations (5 μM)) were “inhibit” and “enhance”, respectively. For the same compound, the “effect on STIM1/Orai1 currents” value on STIM1/Orai1 currents (75 μM) is given as “transient stimulation followed by a complete inhibition”. In the test on Orai2, the “effect on over-expressed Orai2” value is on record as “less sensitive”. The “effect on CRAC currents” value was “completely blocked” with CRAC currents (concentrations higher than 10 μM) and “enhanced” with CRAC currents (low concentrations (1–5 μM)).
On to `Cc1nnsc1C(=O)Nc1ccc(-n2nc(C(F)(F)F)cc2C(F)(F)F)cc1` [BTP2], for which the “effect on interleukin-2 (IL-2) production in lymphocytes” value in [7] is reported as “potently blocks”.
Turning to `COc1ccc(OC)c(-c2ccc(NC(=O)c3ccncc3F)cc2)c1` [Synta-66, N-(2′,5′-dimethoxy-[1,1′-biphenyl]-4-yl)-3-fluoroisonicotinamide, reference compound], the “inhibition of maximally activated STIM1/Orai3 currents” value at STIM1/Orai3 currents is recorded as “inhibited Orai3 currents at a similar rate to the GSK compounds”. Besides, in the test on RBL mast cells, the IC50 is 1 to 3 µM. In addition, the “inhibition of maximally activated STIM1/Orai1 currents” value on STIM1/Orai1 currents (10 μM) is recorded as “reduced Orai1 currents”. In addition, the “interference with STIM1 clustering” value in test [8] is on record as “does not interfere with STIM1 clustering”.
Regarding `[La+3]` [La^3+, reference compound], at rat-TRPV6 channels, the “inhibition of TRPV6 currents” value was “fully blocked”. Also, the “inhibition of maximally activated STIM1/Orai1 currents” value against STIM1/Orai1 currents (10 μM) is reported as “complete inhibition”. Further, the “inhibition of L-type Ca^2+ channel currents” value against L-type Ca^2+ channels was “fully blocked”.
